GPR7 antagonist – human neuropeptides B/W receptor 1 antagonism; P48145; GPR7-expressing cells, fluorescence antagonist assay; inhibition, % at 4.4 µM; 1.1% of 290,000 active; in the data active = inhibition above about 16%, passing the limit was not always enough;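 note: cells stimulated with the agonist NPW; 0% = agonist with vehicle and 100% = vehicle without agonist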
Target sequence (P48145 whole entry, looked up): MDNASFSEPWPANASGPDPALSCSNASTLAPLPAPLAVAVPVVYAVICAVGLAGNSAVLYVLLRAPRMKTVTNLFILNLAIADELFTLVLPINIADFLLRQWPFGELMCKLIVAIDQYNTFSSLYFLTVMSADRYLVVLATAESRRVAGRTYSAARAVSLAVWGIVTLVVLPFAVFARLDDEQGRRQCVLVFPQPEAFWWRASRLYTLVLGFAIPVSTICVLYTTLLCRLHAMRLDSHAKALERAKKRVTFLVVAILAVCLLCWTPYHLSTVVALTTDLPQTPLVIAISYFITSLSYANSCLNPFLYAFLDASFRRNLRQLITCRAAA
GalR3 antagonist – antagonists of human GalR3. HEK293 GalR3-CNG cAMP membrane potential fluorescence; galR3 body fused to GalR1 C-terminus. O60755. 0.44% of 360,000 active. AID 651719. inhibition, % at 3 µM;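 active = inhibition above the screen-wide average plus 3 SD, cut at about 13% in these data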;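 note: forskolin and galanin both at EC90 stimulate the cells; cAMP rise reported by CNG channel membrane potential dye signal; 0% = forskolin plus galanin with DMSO and 100% = forskolin alone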
Target sequence (O60755 1-299 limits assumed): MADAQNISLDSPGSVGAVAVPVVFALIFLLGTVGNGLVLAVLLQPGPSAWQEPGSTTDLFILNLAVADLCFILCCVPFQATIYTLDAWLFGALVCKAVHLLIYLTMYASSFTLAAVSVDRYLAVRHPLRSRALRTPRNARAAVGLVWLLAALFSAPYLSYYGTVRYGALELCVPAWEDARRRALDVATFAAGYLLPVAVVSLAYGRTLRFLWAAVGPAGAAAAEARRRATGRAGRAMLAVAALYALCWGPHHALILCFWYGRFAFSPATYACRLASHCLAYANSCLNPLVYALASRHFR
CHO parental Ca – signal in parental CHO cells, OX1R antagonist counter-screen | inhibition, % at 5.6 µM | AID 463079 | parental CHO-K1, ATP-induced calcium, Fluo-8 fluorescence | 0.63% of 330,000 active;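 active = inhibition above that plate's mean sample inhibition plus 3 SD, cut at about 26% in these data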;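 note: 0% = ATP-challenged DMSO wells and 100% = DMSO wells without ATP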
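Assay system – parental CHO cells · Reagent – ATP stimulus · Detection – intracellular calcium via Fluo-8 no-wash fluorescent dye · Evaluation – percent inhibition of ATP-evoked calcium rise, normalized to controls · Controls – ATP wells versus no-ATP DMSO wells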
OX1R antag-1 – antagonists of human orexin 1 receptor (OX1R) | 1.8% of 330,000 active | inhibition, % at 6.6 µM | O43613 | OX1R-expressing cells, FRET antagonist read-out; in the data active = inhibition mostly above about 38%, no sharp cut-off; inactive = mostly below about 40%;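 note: 0% = agonist challenge alone and 100% = reference antagonist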
OX1R antag-2 – human HCRTR1 antagonism. O43613. CHO/OX1R cells, Fluo-8 calcium fluorescence, orexin A. inhibition, % at 5 µM. 0.43% of 330,000 active;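 active = inhibition above its plate's threshold, mean inhibition of all tested compounds on the plate plus 3 SD, cut at about 37% in these data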;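 note: 0% = orexin A challenge wells and 100% = SB-334867-A antagonist wells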
OX1R Fluo8 conf – OX1R (human) antagonism, confirmed. 38% of 1,100 active. CHO/OX1R cells, orexin A calcium Fluo-8 fluorescence. AID 492963. inhibition, % at 5 µM. shares compounds with OX1R antag-2; in the data active = inhibition above about 29%;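 note: 0% = agonist challenge alone and 100% = reference antagonist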
CHO Ca counter – signal in parental CHO cells, OX1R antagonist counter-screen; shares compounds with OX1R antag-2; parental CHO-K1, ATP-induced calcium, Fluo-8 fluorescence; inhibition, % at 5.6 µM; 9.3% of 1,100 active;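 active = inhibition above a per-plate limit, the mean inhibition of that plate's test compounds plus 3 SD, cut at about 25% in these data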;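 note: 0% = ATP challenge with DMSO and 100% = DMSO without ATP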
OX1R HTRF confirm – OX1R (human) antagonism, HTRF confirmed; shares compounds with OX1R antag-1; OX1R-expressing cells, HTRF antagonist assay; inhibition, % at 6.6 µM; 49% of 1,800 active; AID 492964; in the data active = inhibition above about 55%;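 note: CHO cells expressing OX1R stimulated with orexin A at about EC80; 0% = agonist challenge alone and 100% = reference antagonist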
CHO-K1 HTRF – counter-screen for OX1R antagonists: effect in parental CHO-K1 cells | shares compounds with OX1R antag-1 | HTRF counterscreen | inhibition, % at 6.6 µM | 48% of 1,800 active | AID 493232; in the data active = inhibition above about 17%;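 note: 0% = agonist challenge with vehicle and 100% = vehicle alone without agonist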
* = called active by the depositor; nt = no result given. Only some compounds are listed: those with a hit (about 3.1% of all), similar ones and a draw of the others.

SMILES | GPR7 antagonist | GalR3 antagonist | CHO parental Ca | OX1R antag-1 | OX1R antag-2 | OX1R Fluo8 conf | CHO Ca counter | OX1R HTRF confirm | CHO-K1 HTRF
COc1ccc(OC)c(NC(=O)c2csc(Cl)c2OC)c1 | 9 | -9 | -19 | 105* | 80* | 11 | -9 | 82* | 5
Cc1cc(O)cc2c(=O)c3ccccc3sc12 | -7 | -2 | 14 | 86* | 52* | 56* | -1 | 92* | 6
CC1(C)CC2CC(C)(CN2S(=O)(=O)c2ccc(C(=O)Nc3cc(S(=O)(=O)N4CCOCC4)ccc3Cl)cc2)C1 (configuration not stated) | 0 | -4 | -2 | 16 | 10 | nt | nt | nt | nt
C[C@@H]1CN([C@H](C)CO)C(=O)CCCn2nncc2CO[C@@H]1CN(C)S(=O)(=O)c1cccs1 | nt | -8 | nt | nt | nt | nt | nt | nt | nt
OCCNc1ncnc2c1c(-c1ccccc1)c(-c1ccccc1)n2Cc1ccco1 | 0 | -4 | -19 | 29 | -22 | nt | nt | nt | nt
Cc1ccc(NC(=O)CN2CCN(S(=O)(=O)c3ccc4c(c3)OCCO4)CC2)c(C)c1 | nt | -4 | nt | nt | nt | nt | nt | nt | nt
COc1ccccc1N(CC(=O)NCCC1=CCCCC1)S(=O)(=O)c1ccccc1 | 3 | -7 | -34 | 85* | 63* | 45* | -20 | 87* | 0
O=C(CSc1ccc(-c2ccccc2)nn1)c1cccs1 | -5 | -6 | -7 | 102* | 50* | 99* | -4 | 90* | -4
Cc1ccc(NC2CCCN(C(=O)c3cn(C)c4ccccc34)C2)cc1C (configuration not stated) | -6 | -4 | -14 | 80* | 27 | 23 | -12 | 90* | 2
N#CCC(CNc1ncc(C(F)(F)F)cc1Cl)OC(=O)c1c(F)cccc1F (configuration not stated) | -8 | -12 | -24 | 25 | 46 | 18 | -10 | nt | nt
Cc1cc2nc3c(=O)[nH]c(=S)[nH]c3nc2cc1NC(=O)C(F)(F)F | -1 | -9 | 20 | 49* | 29 | 7 | 4 | 47 | 88*
CCc1ccc2cc(F)cc(F)c2n1 | nt | -9 | nt | nt | nt | nt | nt | nt | nt
O=C(CSc1nc2ncccc2[nH]1)Nc1ccccc1-c1ccccc1 | 3 | -7 | -19 | 72* | 33 | 31* | -5 | 72* | 6
CCOC(=O)C1(C)CCCCN1C(=O)c1ccoc1 (configuration not stated) | nt | -6 | nt | nt | nt | nt | nt | nt | nt
Cc1cc(NC(=O)CCC(=O)N(Cc2cccs2)C(C(=O)NC2CCCC2)c2ccccc2)no1 (configuration not stated) | -5 | -1 | -19 | 92* | 51* | 44* | -33 | 93* | 1
CN1CCS/C1=C/C=C1\SC(=S)N(CC(=O)O)C1=O | 8 | 2 | 20 | 104* | 26 | 13 | 19 | 64* | 103*
CC(C)(CNC(=O)c1ccc([N+](=O)[O-])c(Cl)c1)CNC(=O)c1ccc([N+](=O)[O-])c(Cl)c1 | 4 | 1 | 19 | 85* | 41* | 13 | 9 | 53 | 18*
CC(C)=CCC/C(C)=C/CN1C(=O)N(c2ccc(F)cc2)[C@H]2C[C@@H](c3ccccc3)[C@@H](C)[C@@H](C(=O)N3CCOCC3)C[C@H]21 | nt | -4 | nt | nt | nt | nt | nt | nt | nt
COc1ccc(OC)c(CCNC(=O)CCn2nc(C)c3c(C)n(-c4ccccc4)nc3c2=O)c1 | -7 | -8 | -16 | 8 | -11 | nt | nt | nt | nt
O=C(Cn1c(=O)oc2cc(S(=O)(=O)N3CCCCCC3)ccc21)NC1CCCCCCC1 | -12 | -2 | 5 | 12 | -5 | nt | nt | nt | nt
COCC(C)NC(=O)CCc1nnc(C2(c3ccc(Cl)cc3)CCC2)o1 (configuration not stated) | -8 | 1 | -12 | 3 | -21 | nt | nt | nt | nt
N#Cc1ccc(OCC(=O)Nc2nc(-c3cccnc3)cs2)cc1 | nt | -7 | -6 | 3 | -6 | nt | nt | nt | nt
CCN(CC(=O)Nc1cccc(S(=O)(=O)N(C)c2ccccc2)c1)Cc1ccccc1 | nt | -2 | 15 | 28* | 77* | 19 | -9 | 54 | 3
O=S(=O)(c1ccc2c(c1)C(O)c1ccccc1CC2)C(F)(F)F (configuration not stated) | nt | 0 | 13 | 34* | 52* | 20 | 17 | 34 | 1
CCc1ccc(NC(=O)c2ccc(F)c(S(=O)(=O)NCC3COc4ccccc4O3)c2)cc1 (configuration not stated) | -3 | -3 | 14 | 56* | 36 | 24 | 30* | 32 | 12
SMILES | GPR7 antagonist | GalR3 antagonist | CHO parental Ca | OX1R antag-1 | OX1R antag-2 | OX1R Fluo8 conf | CHO Ca counter | OX1R HTRF confirm | CHO-K1 HTRF
COc1cc(N2CCC(O)CC2)ccc1Nc1cc(Nc2ccccc2S(=O)(=O)C(C)C)c2cc[nH]c2n1 | nt | 0 | nt | nt | nt | nt | nt | nt | nt
C=CCCC1CN(CC=C)S(=O)(=O)c2c(F)cccc2O1 (configuration not stated) | nt | -7 | nt | nt | nt | nt | nt | nt | nt
COc1ccc(Cl)cc1NC(=O)NC(C)C | 3 | -7 | 1 | 5 | -2 | nt | nt | nt | nt
CCc1sc(C(=O)Nc2ccc3nc(C)sc3c2)cc1C | nt | 2 | -23 | 81* | 65* | 53* | -21 | 90* | 16
CCN(CC)c1ncnc2c1ncn2[C@H]1CN(Cc2ccc(Cl)cc2)C[C@@H](CO)O1 | nt | -6 | nt | nt | nt | nt | nt | nt | nt
O=S(=O)(CCSc1nc2ccccc2o1)c1nc2ccccc2s1 | -6 | -12 | -1 | 41* | 62* | 14 | 14 | 37 | -4
CN(Cc1ccccc1)C(=O)Cn1c(=O)oc2cc(S(=O)(=O)NCc3ccccc3)ccc21 | 2 | 0 | 7 | 48* | 25 | 47* | 7 | 88* | -10
Cc1ccnc(NS(=O)(=O)c2cc([N+](=O)[O-])ccc2C)c1 | -3 | 1 | 0 | 48 | 30 | 7 | 17 | nt | nt
CCOC(=O)/C(N=Nc1c(C)n(C)n(-c2ccccc2)c1=O)=C(\C)O | 0 | 2 | -13 | 22 | -28 | nt | nt | nt | nt
O=C(NCc1ccco1)C1CCN(C(=O)c2ccc(Cl)cc2)CC1 | nt | -6 | -10 | 13 | -19 | nt | nt | nt | nt
CC1(C)CC2CC(C)(CN2/C=N/c2sc3c(c2C#N)CC(C)(C)NC3(C)C)C1 (configuration not stated) | 3 | -3 | -11 | 6 | -16 | nt | nt | nt | nt
CCOC(=O)c1ccc(Nc2cnc3ccccc3n2)cc1 | -13 | 1 | -7 | 62* | 46* | 23 | -5 | 50 | 0

Source: PubChem BioAssay
